This note sets out measurements from PMC7781011 (Journal of Inflammation Research, 2020).

Test [1] addresses T1, mouse mPGES-1 (Mus musculus, UniProt Q9JM51).
T1 sequence (Q9JM51 1-153): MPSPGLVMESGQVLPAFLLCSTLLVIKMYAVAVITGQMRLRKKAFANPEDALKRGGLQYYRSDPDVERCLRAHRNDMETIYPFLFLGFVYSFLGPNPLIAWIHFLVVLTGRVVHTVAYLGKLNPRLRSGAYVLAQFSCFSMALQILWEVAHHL
The test can be described thus: Cell-free mPGES-1 assay. Type of test: biochemical. A digest of the protocol:
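Enzyme in 15 mM Tris-HCl pH 7.4 with 1 mM GSH, preincubated 20 min with compound (0.1–100 µM); plate held 15 min at 20°C. PGH2 (final 2.8 µM) added, 45 s at room temperature, then stopped with SnCl2 in 1N HCl. PGE2 by ELISA, in triplicate, % inhibition versus untreated. Human enzyme from E. coli or commercial; mouse enzyme from vas deferens/seminal vesicles. IC50 by four-parameter nonlinear regression.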

Test [2] concerns the target T2, rat 5-LOX (Rattus norvegicus, UniProt P12527).
T2 sequence (P12527 1-673): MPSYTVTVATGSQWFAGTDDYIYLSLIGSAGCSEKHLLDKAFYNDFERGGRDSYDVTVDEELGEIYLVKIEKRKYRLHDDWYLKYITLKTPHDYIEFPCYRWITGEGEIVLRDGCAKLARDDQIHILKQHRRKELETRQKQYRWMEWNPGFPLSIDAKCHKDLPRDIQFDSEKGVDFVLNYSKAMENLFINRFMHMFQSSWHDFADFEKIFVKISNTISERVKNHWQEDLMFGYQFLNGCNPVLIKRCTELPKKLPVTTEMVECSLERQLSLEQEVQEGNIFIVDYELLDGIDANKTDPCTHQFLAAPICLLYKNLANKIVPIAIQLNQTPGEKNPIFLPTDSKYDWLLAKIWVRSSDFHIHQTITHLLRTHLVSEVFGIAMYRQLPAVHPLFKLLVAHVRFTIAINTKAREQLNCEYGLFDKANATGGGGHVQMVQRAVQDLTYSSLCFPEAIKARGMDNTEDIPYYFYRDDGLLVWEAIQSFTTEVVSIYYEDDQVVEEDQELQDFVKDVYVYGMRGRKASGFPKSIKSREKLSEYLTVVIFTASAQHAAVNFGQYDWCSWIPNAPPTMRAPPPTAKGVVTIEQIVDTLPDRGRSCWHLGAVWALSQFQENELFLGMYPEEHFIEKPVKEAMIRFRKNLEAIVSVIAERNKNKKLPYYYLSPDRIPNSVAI
The test can be described thus: Cell-free fluorometric 5-LOX assay. Type of test: biochemical.

The target of test [3] is T3, mouse COX-1 (Mus musculus, UniProt P22437).
T3 sequence (P22437 27-602): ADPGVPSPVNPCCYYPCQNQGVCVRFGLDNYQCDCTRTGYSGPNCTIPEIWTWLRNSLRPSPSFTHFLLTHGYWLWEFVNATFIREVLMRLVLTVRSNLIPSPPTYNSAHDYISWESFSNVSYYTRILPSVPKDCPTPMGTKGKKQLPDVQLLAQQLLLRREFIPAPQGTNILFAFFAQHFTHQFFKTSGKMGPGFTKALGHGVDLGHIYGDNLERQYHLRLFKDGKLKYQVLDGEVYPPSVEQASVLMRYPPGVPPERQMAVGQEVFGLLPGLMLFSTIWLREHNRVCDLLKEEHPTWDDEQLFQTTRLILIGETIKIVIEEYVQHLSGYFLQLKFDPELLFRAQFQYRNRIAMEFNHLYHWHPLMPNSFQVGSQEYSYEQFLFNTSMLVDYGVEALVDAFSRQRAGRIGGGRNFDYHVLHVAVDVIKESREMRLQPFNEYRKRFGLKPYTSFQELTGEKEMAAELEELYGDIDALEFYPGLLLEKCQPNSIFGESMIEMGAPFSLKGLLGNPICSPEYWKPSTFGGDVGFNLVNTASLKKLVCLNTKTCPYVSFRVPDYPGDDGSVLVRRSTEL
Put plainly: Cell-free fluorometric COX-1 assay. Type of test: biochemical.

Test [4] addresses T4, mouse COX-2 (Mus musculus, UniProt Q05769).
T4 sequence (Q05769 18-604): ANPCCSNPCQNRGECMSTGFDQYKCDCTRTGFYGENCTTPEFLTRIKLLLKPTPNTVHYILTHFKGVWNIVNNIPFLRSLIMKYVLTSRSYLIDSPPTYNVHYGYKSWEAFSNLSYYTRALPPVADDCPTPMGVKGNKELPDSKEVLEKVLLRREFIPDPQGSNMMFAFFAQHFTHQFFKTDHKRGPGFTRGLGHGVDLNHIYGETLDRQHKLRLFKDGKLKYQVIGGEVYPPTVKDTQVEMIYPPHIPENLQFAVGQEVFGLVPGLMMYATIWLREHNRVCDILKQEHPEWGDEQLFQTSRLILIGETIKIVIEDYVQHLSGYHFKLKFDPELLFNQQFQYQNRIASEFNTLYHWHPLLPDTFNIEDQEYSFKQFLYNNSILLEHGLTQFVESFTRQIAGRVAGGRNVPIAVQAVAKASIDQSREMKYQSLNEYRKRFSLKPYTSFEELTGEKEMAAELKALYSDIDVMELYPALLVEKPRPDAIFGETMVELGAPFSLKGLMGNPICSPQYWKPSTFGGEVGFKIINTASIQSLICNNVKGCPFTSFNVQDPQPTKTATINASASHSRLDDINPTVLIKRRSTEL
The test can be described thus: Cell-free fluorometric COX-2 assay. Type of test: biochemical.

The subject of test [5] is PGE2 production in LPS-stimulated macrophages of humans, mice, and rats. Put plainly: PGE2 production in LPS-stimulated macrophages, range over species. Type of test: cell-based. The settings on record: Macrophage, read-out: IC50 range PGE2 production. The method, boiled down:
(§1)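 Human macrophages derived from THP-1 monocytes with PMA. Rat/mouse peritoneal macrophages collected by lavage with ice-cold DMEM, selected by glass adherence (1 h, 37°C), Trypan-blue checked. Cells in DMEM+10% FBS at 10,000 (96-well) or 40,000 (24-well) per well, given non-toxic compound doses, then LPS 10 µg/mL for 24 h. PGE2, PGI2 and LTB4 measured in supernatant. IC50 by four-parameter nonlinear regression.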

For test [6], the system named is LTB4 production in LPS-stimulated macrophages of humans, mice, and rats. Put plainly: LTB4 production in LPS-stimulated macrophages, range over species. Type of test: cell-based. The settings on record: Macrophage, read-out: IC50 range LTB4 production. The method, boiled down:
as §1

Test [7] deals with PGE2 production, colon tumor spheroids of Apc^Pirc/+ rats. The test can be described thus: PGE2 in colon spheroid culture supernatant. Type of test: cell-based, rat. To be noted: compared with the untreated control. The method, boiled down: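 Pirc rat colorectal crypt/single-cell spheroids grown in ultra-low-attachment wells in B27/N2, FBS, EGF, Noggin, R-spondin 1 and Y-27632 medium, changed every other day. PGE2 in supernatants of treated and untreated wells measured by ELISA, in pg/mL.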

Setting [8] is: cell-free, mouse, up to the tested range of 1 mM.

As usually defined, the IC50 is the concentration needed to halve the response being measured. As for `CC1(C)Cc2c(-c3ccccc3)c(-c3ccc(Cl)cc3)c(CC(=O)NCC(=O)O)n2C1` [LFA-9, 2-[[2-[2-(4-chlorophenyl)-6,6-dimethyl-1-phenyl-5,7-dihydropyrrolizin-3-yl]acetyl]amino]acetic acid], the IC50 is 520 nM in test [1], 890 nM in test [2], 470 to 780 nM in test [5] and 630 to 1240 nM in test [6]. In addition, in test [3] (setting [8]), the “inhibition of COX-1 activity” value is on record as “did not show inhibition”. Further, in test [4] (setting [8]), the “inhibition of COX-2 activity” value is “did not show inhibition”. The “inhibition of PGE2 production” value in test [7] was determined as 82%.

For `CC1(C)Cc2c(-c3ccccc3)c(-c3ccc(Cl)cc3)c(CC(=O)O)n2C1` [Licofelone, reference compound], the IC50 is greater than 15000 nM in test [1]; 640 nM in test [2]; 1740 nM in test [3]; 2010 nM in test [4]; 560 to 1310 nM in test [5]; 530 to 1600 nM in test [6]. The “inhibition of PGE2 production” value in test [7] was 63%.
